Values after ≈ are worked out from the molar mass of the structure shown.
What was measured:
[1] = tested on: GTPase KRas (Homo sapiens), P01116 [G12C]; assay: Inhibition of KRAS G12C mutant (unknown origin) at 10 uM incubated for 2 hrs in presence of GDP by rapidfire mass spectrometry analysis relative to control
In short: (§1)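 GDP-bound KRASG12C (2 μM) incubated with 10 μM compound. Intact-protein mass spectrometry quantifies relative % covalent adduct at Cys12 at the stated time point.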

[2] = tested on: GTPase KRas (Homo sapiens), P01116 [G12C]; assay: Inhibition of KRAS G12C mutant (unknown origin) assessed as pseudo first order rate constant incubated for 0.02 to 20 hrs in presence of GDP by rapidfire mass spectrometry analysis
In short: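 GDP-bound KRASG12C (2 μM) with 10 μM compound. Intact-protein MS measures covalent adduct at Cys12 after 0.02, 0.2, 2 and 20 h. Conversions between 10% and 90% are converted to kobs/[I] (M–1 s–1) under pseudo-first-order kinetics.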

[3] = tested on: GTPase KRas (Homo sapiens), P01116 [G12C]; assay: Inhibition of KRAS G12C mutant (unknown origin) at 10 uM incubated for 0.2 hrs in presence of GDP by rapidfire mass spectrometry analysis relative to control; in short: as §1
[4] = Half life of compound in phosphate buffer at pH 7.4 in presence of GSH by LC/MS analysis; assay type: physicochemical; conditions: phosphate buffer with GSH
In short: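 Intrinsic thiol reactivity toward 5 mM glutathione. Half-life is taken from the rate at which parent compound disappears.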

[5] = tested on: GTPase KRas (Homo sapiens), P01116 [G12C]; assay: Inhibition of KRAS G12C mutant (unknown origin) at 10 uM incubated for 20 hrs in presence of GDP by rapidfire mass spectrometry analysis relative to control; in short: as §1
GTPase KRas [6] = target: GTPase KRas (Homo sapiens, UniProt P01116, G12C); assay: Inhibition of KRAS G12C mutant in human MIAPaCa2 cells assessed as reduction in EGF-induced ERK1/2 phosphorylation incubated for 4 hrs followed by EGF addition by luminescence based assay; assay type: cell-based
[7] = Plasma protein binding in human assessed as unbound fraction at 5 uM by ultracentrifugation method; assay type: ADME, cell-free
In short: (§2)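 Plasma protein binding measured by ultracentrifugation, compound at 5 μM.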

[8] = Oral bioavailability in rat at 10 mg/kg; assay type: ADME, organism-based; conditions: in vivo
In short: (§3)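 Mouse and rat PK: single 1 mg/kg iv dose given in 100% DMSO, and 10 mg/kg po dose given in 1% Tween 80, 2% HPMC, 97% water.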

[9] = Intrinsic clearance in mouse liver microsomes at 1 uM measured after 30 mins in presence of NADPH by LC-MS analysis; assay type: ADME, Microsome; conditions: read-out: CLH
[10] = Intrinsic clearance in rat liver microsomes at 1 uM measured after 30 mins in presence of NADPH by LC-MS analysis; assay type: ADME, Microsome; conditions: read-out: CLH
[11] = Clearance in rat at […]; assay type: ADME, organism-based; conditions: in vivo; in short: as §3
[12] = tested on: GTPase KRas (Homo sapiens), P01116 [G12C]; assay: Inhibition of KRAS G12C mutant (unknown origin) at 10 uM incubated for 0.02 hrs in presence of GDP by rapidfire mass spectrometry analysis relative to control
In short: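 Intact-protein mass spectrometry of covalent adduct formation at Cys12 of GDP-bound KRASG12C. Test compound at 10 μM, with read-outs at 0.02, 0.2, 2 and 20 h. Values are the relative % of protein bound, measured directly under pseudo-first-order conditions. Earlier incubations in the paper used 2 μM protein.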

[13] = Plasma protein binding in mouse assessed as unbound fraction at 5 uM by ultracentrifugation method; assay type: ADME, cell-free; in short: as §2
[14] = Volume of distribution at steady state in rat at […]; assay type: ADME, organism-based; conditions: in vivo; in short: as §3
[15] = Hepatic intrinsic clearance in mouse hepatocytes assessed per 10^6 cells at 0.5 uM after 60 mins; assay type: ADME, cell-based, Hepatocyte; conditions: read-out: CLH
In short: (§4)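 Intrinsic clearance in mouse, rat or human hepatocytes. Compound at 0.5 μM, 0.5 million cells/mL, incubated 60 min.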

[16] = Hepatic intrinsic clearance in human hepatocytes assessed per 10^6 cells at 0.5 uM after 60 mins; assay type: ADME, cell-based, Hepatocyte; conditions: read-out: CLH; in short: as §4
[17] = Oral bioavailability in mouse at 10 mg/kg; assay type: ADME, organism-based; conditions: in vivo; in short: as §3
MIA PaCa-2 = assay: Cytotoxicity against human MIAPaCa2 cells assessed as reduction in cell viability measured after 72 hrs by Celltiter-Glo luminescent cell viability assay; assay type: functional, cell-based; conditions: MIA PaCa-2, 72 h
In short: (§5)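 Cell viability in MIA PaCa-2 (KRAS p.G12C) or A549 (KRAS p.G12S) cells, read by CellTiter-Glo luminescence.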

[18] = Half-life in mouse at 10 mg/kg, po; assay type: ADME, organism-based; conditions: in vivo; in short: as §3
[19] = Hepatic intrinsic clearance in rat hepatocytes assessed per 10^6 cells at 0.5 uM after 60 mins; assay type: ADME, cell-based, Hepatocyte; conditions: read-out: CLH; in short: as §4
[20] = Solubility of compound in FASIIF measured after 72 hrs by HPLC; assay type: physicochemical; conditions: FaSSIF
In short: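 Solubility in fasted-state simulated intestinal fluid, measured by HPLC after equilibration at room temperature for 72 h.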

[21] = Clearance in mouse at […]; assay type: ADME, organism-based; conditions: in vivo; in short: as §3
[22] = Volume of distribution at steady state in mouse at […]; assay type: ADME, organism-based; conditions: in vivo; in short: as §3
[23] = Half-life in rat at 10 mg/kg, po; assay type: ADME, organism-based; conditions: in vivo; in short: as §3
A549 = assay: Cytotoxicity against human A549 cells assessed as reduction in cell viability measured after 72 hrs by Celltiter-Glo luminescent cell viability assay; assay type: functional, cell-based; conditions: A549, 72 h; in short: as §5
[24] = Intrinsic clearance in human liver microsomes at 1 uM measured after 30 mins in presence of NADPH by LC-MS analysis; assay type: ADME, Microsome; conditions: read-out: CLH
[25] = Plasma protein binding in rat assessed as unbound fraction at 5 uM by ultracentrifugation method; assay type: ADME, cell-free; in short: as §2
GTPase KRas [26] = target: GTPase KRas (Homo sapiens, UniProt P01116, C118A/G12C); assay: Inhibition of GDP bound N terminal His-tagged KRAS G12C/C118A mutant (unknown origin) (1 to 169 residues) assessed as reduction in SOS-mediated guanine nucleotide exchange preincubated for 2 hrs followed by addition of SOS and GTP and measured after 1 hr by alphascreen assay
In short: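 Inhibitor preincubated with protein 2 h, then SOS1 and GTP added to exchange GTP into the nucleotide site. GTP loading read as proximity of RAF Ras-binding domain, which binds only active KRAS. IC50 from dose response.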

Structure (SMILES)	inhibition [1] [%]	K [2] [M⁻¹ s⁻¹]	inhibition [3] [%]	half-life [4] [h]	inhibition [5] [%]	IC50 (GTPase KRas [6]) [nM]	inhibition [12] [%]	other results
C=CC(=O)N1CC(NC(=O)Cn2c(C)c(C(=O)N3CCc4c(cccc4OC)C3)c3cc(Cl)ccc32)C1	100	69	34	1.67	100	3550		
C=CC(=O)N1CC(NC(=O)Cn2c(C3CC3)c(C(=O)N3CCc4c(cccc4OC)C3)c3cc(Cl)cc(C)c32)C1	100	2640	94	1.33	100		69	fraction unbound at 5 µM [7]: 0.04; bioavailability [8]: < 1%; microsomal CLint at 1 µM [9]: 708 µL/min/mg; microsomal CLint at 1 µM [10]: 197 µL/min/mg; CL/F [11]: 65 mL/min/kg; fraction unbound at 5 µM [13]: 0.02; Vdss [14]: 2.6 L/kg; hepatocyte CLint at 0.5 µM [15]: 228 µL/min/1e6 cells; hepatocyte CLint at 0.5 µM [16]: 53 µL/min/1e6 cells; bioavailability [17]: 8%; IC50 (MIA PaCa-2): 67 nM; half-life [18]: 0.9 h; hepatocyte CLint at 0.5 µM [19]: 293 µL/min/1e6 cells; solubility at 72 h [20]: 252 µM (≈ 141 µg/mL); CL/F [21]: 107 mL/min/kg; Vdss [22]: 2.9 L/kg; half-life [23]: 0.7 h; IC50 (A549): 9330 nM; microsomal CLint at 1 µM [24]: 161 µL/min/mg; fraction unbound at 5 µM [25]: 0.02
C=CC(=O)N1CC(NC(=O)Cn2cc(C(=O)N3CCc4ccccc4C3)c3cc(Br)ccc32)C1	100	308	100	1.67	100		0	
C=CC(=O)N1CC(NC(=O)COc2ccc(Br)cc2C(=O)N2CC=C(c3ccccc3)C2)C1		26		1.67		11300		IC50 (GTPase KRas [26]): 2780 nM
C=CC(=O)N1CC(NC(=O)Cn2ccc3cc(Br)ccc32)C1	14	2		1.67	67			IC50 (GTPase KRas [26]): > 250000 nM
C=CC(=O)N1CC(NC(=O)Cn2cc(C(=O)N3CCc4c(cccc4OC)C3)c3cc(Br)ccc32)C1	100	230	92	1.67	100	11400	13	
C=CC(=O)N1CC(NC(=O)Cn2c(C)c(C(=O)N3CCc4c(cccc4OC)C3)c3cc(Br)ccc32)C1	100	256	91	1.67	100	1680	14	
C=CC(=O)N1CC(NC(=O)Cn2cc(C(=O)NCc3ccccc3)c3cc(Br)ccc32)C1	29	5		1.67	93			
C=CC(=O)N1CC(NC(=O)Cn2cc(C(=O)N3CCc4cc(Cl)ccc4C3)c3cc(Br)ccc32)C1	100	132	55	1.67	100			
C=CC(=O)N1CC(NC(=O)Cn2cc(C(=O)N(C)Cc3ccccc3)c3cc(Br)ccc32)C1	35	6		1.67	100			
C=CC(=O)N1CC(NC(=O)Cn2cc(C(=O)N3CCc4cc(F)ccc4C3)c3cc(Br)ccc32)C1	100	326	86	1.67	100			
C=CC(=O)N1CC(NC(=O)COc2ccc(Br)cc2NC(=O)c2cc(C)no2)C1	11	2			63			
C=CC(=O)N1CC(NC(=O)Cn2c(C)c(C(=O)N3CCc4c(cccc4OC)C3)c3cc(Br)cc(C)c32)C1	100	83	39	1.67		299		
C=CC(=O)N1CC(NC(=O)COc2ccc(Br)cc2)C1		0.3						
C=CC(=O)N1CC(NC(=O)Cn2cc(C(=O)N3CCc4c(Cl)cccc4C3)c3cc(Br)ccc32)C1	100	188	67	1.67	100			
C=CC(=O)N1CC(NC(=O)Cn2cc(C(=O)N3CCc4c(F)cccc4C3)c3cc(Br)ccc32)C1	100	247	77	1.67	100			
C=CC(=O)N1CC(NC(=O)Cn2c(C3CC3)c(C(=O)N3CCc4c(cccc4OC)C3)c3cc(Br)ccc32)C1	100	549	90	1.67		604	35	
C=CC(=O)N1CC(NC(=O)Cn2cc(C(=O)NCCc3ccccc3)c3cc(Br)ccc32)C1	59	12		1.67	100			
C=CC(=O)N1CC(NC(=O)Cn2cc(C(=O)N3CCc4c(cccc4OC)C3)c3cc(Br)cc(C)c32)C1	100	> 400	100	1.67	100			
C=CC(=O)N1CC(NC(=O)Cn2c(C)c(C(=O)N3CCc4c(cccc4OC)C3)c3cc(Cl)cc(C)c32)C1	100	583	85	1.67	100		40	

From ChEMBL document CHEMBL4364340, “Discovery of N-(1-Acryloylazetidin-3-yl)-2-(1H-indol-1-yl)acetamides as Covalent Inhibitors of KRASG12C” (ACS Med Chem Lett, 2019)
